Data published in publication PMC7141570 (Febs Letters, 2000).
Where “and” joins values, the source holds several entries; their conditions need not be identical. Equal entries are not always repeated. Entries after “also recorded” stand apart in the source; their conditions may differ. Values belong to the molecule of their own block, whether it stands above or below them.

Key:
[1] = target: T1, APN in rat brain membranes (Rattus norvegicus, UniProt P15684); assay: Competition with [125I]RB 129 binding on rat brain membranes; details: for inhibition of specific [125I]RB 129 binding (qualitative): rat brain membranes
T1 sequence (P15684 1-965): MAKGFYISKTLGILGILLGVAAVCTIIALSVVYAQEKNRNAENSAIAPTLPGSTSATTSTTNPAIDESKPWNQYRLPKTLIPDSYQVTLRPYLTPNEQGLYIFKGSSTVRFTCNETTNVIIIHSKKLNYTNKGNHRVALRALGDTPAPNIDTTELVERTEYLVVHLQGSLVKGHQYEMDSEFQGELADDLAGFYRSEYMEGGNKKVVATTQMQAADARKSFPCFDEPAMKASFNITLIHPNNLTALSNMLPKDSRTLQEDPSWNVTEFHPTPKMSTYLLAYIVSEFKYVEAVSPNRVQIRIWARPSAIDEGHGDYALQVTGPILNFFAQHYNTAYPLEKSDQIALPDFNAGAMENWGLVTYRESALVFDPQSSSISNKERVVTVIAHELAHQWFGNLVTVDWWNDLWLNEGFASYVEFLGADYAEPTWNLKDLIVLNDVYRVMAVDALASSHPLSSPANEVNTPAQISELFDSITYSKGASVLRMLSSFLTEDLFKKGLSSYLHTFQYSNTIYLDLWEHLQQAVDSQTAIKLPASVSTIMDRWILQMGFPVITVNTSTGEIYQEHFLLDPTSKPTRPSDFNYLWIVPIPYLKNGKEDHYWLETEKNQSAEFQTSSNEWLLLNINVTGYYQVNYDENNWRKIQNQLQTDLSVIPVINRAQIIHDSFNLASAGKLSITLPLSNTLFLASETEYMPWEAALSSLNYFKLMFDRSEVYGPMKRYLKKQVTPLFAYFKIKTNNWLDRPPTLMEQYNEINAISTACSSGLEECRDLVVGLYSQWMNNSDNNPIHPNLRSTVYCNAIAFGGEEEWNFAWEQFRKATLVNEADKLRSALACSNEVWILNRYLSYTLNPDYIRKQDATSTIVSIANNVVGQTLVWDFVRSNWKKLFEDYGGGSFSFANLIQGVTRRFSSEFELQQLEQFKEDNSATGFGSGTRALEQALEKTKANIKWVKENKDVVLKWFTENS

pure porcine APN = details: read-out: K i in enzymatic studies; cited from earlier work
recombinant pig APN [2] = target: T2, recombinant pig APN (Sus scrofa, UniProt P15145); assay type: binding; details: transfected COS-7 cell membranes
T2 sequence (P15145 1-963): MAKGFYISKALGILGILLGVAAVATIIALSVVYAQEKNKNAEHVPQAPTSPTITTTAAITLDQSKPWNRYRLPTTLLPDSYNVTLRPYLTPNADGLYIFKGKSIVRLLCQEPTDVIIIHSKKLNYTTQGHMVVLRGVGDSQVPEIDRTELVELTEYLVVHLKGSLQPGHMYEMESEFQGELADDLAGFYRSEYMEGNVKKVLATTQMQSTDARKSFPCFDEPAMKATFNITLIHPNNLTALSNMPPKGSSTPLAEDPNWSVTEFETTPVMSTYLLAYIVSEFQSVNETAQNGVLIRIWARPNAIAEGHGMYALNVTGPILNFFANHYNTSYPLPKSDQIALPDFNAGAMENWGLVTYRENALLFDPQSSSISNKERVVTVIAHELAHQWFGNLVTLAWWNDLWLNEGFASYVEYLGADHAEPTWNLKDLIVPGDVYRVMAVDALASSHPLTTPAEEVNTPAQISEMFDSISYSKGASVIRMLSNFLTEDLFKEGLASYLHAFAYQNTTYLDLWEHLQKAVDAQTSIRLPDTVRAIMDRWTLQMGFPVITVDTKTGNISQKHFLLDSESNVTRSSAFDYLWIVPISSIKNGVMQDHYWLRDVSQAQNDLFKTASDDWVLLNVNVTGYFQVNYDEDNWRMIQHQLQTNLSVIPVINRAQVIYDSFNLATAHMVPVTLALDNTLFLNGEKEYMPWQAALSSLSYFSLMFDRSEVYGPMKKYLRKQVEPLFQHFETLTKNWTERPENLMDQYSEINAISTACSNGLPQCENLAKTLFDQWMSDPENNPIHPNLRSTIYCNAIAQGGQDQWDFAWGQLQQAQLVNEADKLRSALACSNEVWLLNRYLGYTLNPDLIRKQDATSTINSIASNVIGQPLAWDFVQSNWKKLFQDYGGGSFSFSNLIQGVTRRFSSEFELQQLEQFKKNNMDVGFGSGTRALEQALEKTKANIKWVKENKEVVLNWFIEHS

NEP = details: read-out: K i for NEP; enzymatic assay; cited from earlier work
[3] = target: T1, APN in rat brain membranes; assay: [125I]RB 129 kinetic and saturation binding to rat brain membranes
Outline: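 Rat brain minus cerebellum homogenised in 50 mM Tris–HCl pH 7.4, spun at 1000×g then 100 000×g; pellet resuspended in buffer with 0.02% bacitracin, 0.4–0.6 mg protein/ml. Incubations at 35°C with thiorphan. Kinetics used 100 pM [125I]RB 129, with dissociation started by 1 μM unlabeled RB 129 after 120 min. Saturation ran 0.075–8 nM for 80 min. Nonspecific binding defined with 1 μM RB 129; bound ligand collected on GF/B filters.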

recombinant pig APN [4] = target: T2, recombinant pig APN; assay type: binding
Outline: (§1)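 Pig APN cDNA, wild-type or E350A, in pcDNA3 was electroporated (50 μg per 10×10^6 cells) into COS-7 cells grown in DMEM with 10% FCS, then kept 48 h at 37°C. Membranes (100 000×g) were resuspended in 50 mM Tris–HCl pH 7.4 with 0.02% bacitracin, 50–100 μg protein/tube. Saturation used 0.075–8 nM [125I]RB 129 for 80 min at 35°C with thiorphan, 1 μM RB 129 for nonspecific binding, GF/B filtration and Scatchard analysis.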

APN mutant E^350A = target: T3, APN mutant E^350A (Sus scrofa, UniProt P15145, E350A); assay: [125I]RB 129 binding to mutated APN expressed in COS-7 cells; parameters: species or system pig; details: E^350A mutated APN in COS-7 cells
T3 sequence (P15145 2-963 E350A): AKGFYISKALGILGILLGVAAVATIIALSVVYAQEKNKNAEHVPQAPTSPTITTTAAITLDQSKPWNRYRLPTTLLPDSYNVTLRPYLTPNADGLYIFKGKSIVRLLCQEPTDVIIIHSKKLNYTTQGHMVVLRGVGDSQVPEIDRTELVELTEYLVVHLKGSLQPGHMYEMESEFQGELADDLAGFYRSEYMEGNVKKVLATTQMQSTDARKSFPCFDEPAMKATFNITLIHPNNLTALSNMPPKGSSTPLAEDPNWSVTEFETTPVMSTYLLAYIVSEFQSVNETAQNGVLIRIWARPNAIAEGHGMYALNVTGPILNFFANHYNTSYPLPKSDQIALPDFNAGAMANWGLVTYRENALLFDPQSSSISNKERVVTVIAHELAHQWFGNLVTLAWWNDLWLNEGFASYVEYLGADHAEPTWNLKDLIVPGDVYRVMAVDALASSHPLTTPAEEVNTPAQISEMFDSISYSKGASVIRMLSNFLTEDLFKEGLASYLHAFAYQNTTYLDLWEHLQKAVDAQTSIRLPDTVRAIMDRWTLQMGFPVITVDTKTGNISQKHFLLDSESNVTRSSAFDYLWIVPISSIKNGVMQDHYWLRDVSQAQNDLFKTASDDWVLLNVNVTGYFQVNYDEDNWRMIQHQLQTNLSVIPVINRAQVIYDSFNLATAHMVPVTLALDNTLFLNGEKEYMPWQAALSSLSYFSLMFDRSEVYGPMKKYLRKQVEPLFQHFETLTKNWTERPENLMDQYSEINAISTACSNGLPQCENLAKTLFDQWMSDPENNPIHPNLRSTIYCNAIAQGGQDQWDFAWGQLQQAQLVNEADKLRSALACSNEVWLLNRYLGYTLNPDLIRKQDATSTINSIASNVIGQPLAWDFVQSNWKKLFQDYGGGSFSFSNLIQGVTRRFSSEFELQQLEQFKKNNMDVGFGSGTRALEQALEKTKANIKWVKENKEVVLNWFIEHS
Outline: as §1

SMILES: NC(CS)Cc1ccccc1 (stereo not shown) [Phe‐thiol]
inhibition of specific [125I]RB 129 binding (qualitative) [1]: concentration‐dependent inhibition | Ki (pure porcine APN): 12.1 nM

fold lower affinity in rat brain binding versus enzymatic assay ([1]; rat brain membrane K i vs enzymatic K i on porcine APN): more than 10 fold | inhibition of specific [125I]RB 129 binding (qualitative) [1]: concentration‐dependent inhibition | inhibition of specific [125I]RB 129 binding (qualitative) (recombinant pig APN [2]): concentration‐dependent inhibition
SMILES: O=C(CC(Cc1ccccc1)C(=O)N[C@@H](Cc1ccccc1)C(=O)O)NO (stereo partly shown) [RB 38A]
Ki (pure porcine APN): 120 nM

inhibition of specific [125I]RB 129 binding (qualitative) [1]: concentration‐dependent inhibition | inhibition of specific [125I]RB 129 binding (qualitative) (recombinant pig APN [2]): concentration‐dependent inhibition
SMILES: C[C@H](N)P(=O)(O)C[C@@H](Cc1ccccc1)C(=O)N[C@@H](Cc1ccc(O)c(I)c1)C(=O)O [RB 129, 2(S)‐benzyl‐3‐[hydroxy(1′(R)‐aminoethyl)phosphinyl]propanoyl‐L‐3‐iodotyrosine]
Ki (NEP): 23.6 nM

association rate constant, k +1 ([3]; 100 pM ligand, 35°C, rat brain membranes): 1.58e+06 M⁻¹ s⁻¹ | incubation time to reach binding equilibrium ([3]; 100 pM, 35°C): 80 min | specific binding at routine protein concentration ([3]; 0.4–0.6 mg/ml rat brain membrane protein): 80–98% | dissociation rate constant (k −1) ([3]; dissociation initiated with 1 μM unlabeled RB 129, 35°C): 0.022 min⁻¹ | specific binding at the K d value ([3]; rat brain homogenates): 95% | specific binding at routine protein concentration (recombinant pig APN [4]; 50–100 μg/ml recombinant APN protein): 80–98% | specific binding at the K d value (recombinant pig APN [4]; recombinant APN in COS-7 cells): ~92% | maximal capacity of binding sites (B max) (recombinant pig APN [4]; recombinant APN wild-type in COS-7 cells): 650±67 fmol/mg of protein
SMILES: C[C@H](N)P(=O)(O)C[C@@H](Cc1ccccc1)C(=O)N[C@@H](Cc1ccc(O)c([125I])c1)C(=O)O [[^125I]RB 129, 2(S)‐benzyl‐3‐[hydroxy(1′(R)‐aminoethyl)phosphinyl]propanoyl‐L‐3‐[^125I]iodotyrosine]
maximal capacity of binding sites (B max) ([3]; saturation, rat brain homogenates): 722±88 fmol/mg of protein and 722 fmol/mg of protein | specific binding on mutated APN (APN mutant E^350A): No specific binding; also recorded: non‐measurable specific binding
